Consider 32 compounds from ChEMBL document CHEMBL4627406, “Amino Acids Bearing Aromatic or Heteroaromatic Substituents as a New Class of Ligands for the Lysosomal Sialic Acid Transporter Sialin” (J Med Chem, 2020).

The target of test [1] is T1, Sialin (Homo sapiens) (UniProt Q9NRA2).
T1 sequence (whole entry): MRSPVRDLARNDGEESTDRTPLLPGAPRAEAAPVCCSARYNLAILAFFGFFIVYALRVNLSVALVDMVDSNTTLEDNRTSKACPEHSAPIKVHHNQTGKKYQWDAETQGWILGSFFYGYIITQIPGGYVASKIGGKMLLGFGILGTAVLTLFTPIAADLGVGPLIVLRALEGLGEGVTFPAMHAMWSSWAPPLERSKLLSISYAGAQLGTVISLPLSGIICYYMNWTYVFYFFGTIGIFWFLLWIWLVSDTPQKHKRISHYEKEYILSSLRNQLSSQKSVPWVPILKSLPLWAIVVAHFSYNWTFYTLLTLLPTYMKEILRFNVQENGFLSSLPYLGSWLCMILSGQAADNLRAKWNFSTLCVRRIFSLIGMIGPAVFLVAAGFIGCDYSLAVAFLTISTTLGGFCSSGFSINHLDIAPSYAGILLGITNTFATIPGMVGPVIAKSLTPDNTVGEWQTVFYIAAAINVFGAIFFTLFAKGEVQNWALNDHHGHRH
In words: Inhibition of human recombinant-Sialin expressed in HEK293 cells assessed as reduction in [3H]Neu5Ac uptake at 30 uM incubated for 15 mins by liquid scintillation counting method. The class given is cell-based. The method in brief:
(§1)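 HEK293 cells expressing EGFP-human sialin L22G/L23G (sorting mutant at the plasma membrane), assayed 2 days after lipofection. Uptake of [3H]Neu5Ac (12.5 nM) over 15 min at room temperature in MES-Na+ pH 5.0 with inhibitor added together with tracer. Cells washed twice ice-cold, radioactivity counted by liquid scintillation. Dose-response run in triplicate, two to three independent experiments.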

Test [2] addresses T1, Sialin (Homo sapiens). Briefly: Inhibition of human recombinant-Sialin expressed in HEK293 cells assessed as reduction in [3H]Neu5Ac transport pre-incubated for 15 mins at pH 5.5 followed by 15 mins wash at pH 7 at room temperature by liquid scintillation counting method relative to control. Type of test: cell-based.
For test [3], the target named is T1, Sialin (Homo sapiens). Briefly: Ratio of Km for Neu5Ac to Ic50 for test compound for inhibition of human recombinant-Sialin expressed in HEK293 cells assessed as reduction in [3H]Neu5Ac uptake at 30 to 300 uM incubated for 15 mins by liquid scintillation counting method. Type of test: cell-based.
For test [4], the target named is T1, Sialin (Homo sapiens). Briefly: Inhibition of human recombinant-Sialin expressed in HEK293 cells assessed as reduction in [3H]Neu5Ac uptake at 30 to 300 uM incubated for 15 mins by liquid scintillation counting method. The class given is cell-based. The method in brief:
as §1

The subject of test [5] is HEK293. Briefly: Substrate activity at EGFP-fused human Sialin L22G/L23G mutant expressed in HEK293 cells in acidic medium using tritiated compound at 2 to 100 uM by liquid scintillation counting method. The class given is cell-based. The essentials: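 [3H]-labelled test ligand uptake measured in HEK293 cells expressing EGFP-sialin L22G/L23G versus mock (EGFP) cells, as for Neu5Ac uptake, using 2 μM tracer. For comparison, [3H]Neu5Ac was measured at 100 μM. Acidic MES pH 5.0 medium, liquid scintillation counting.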

Test [6] has as its target T1, Sialin (Homo sapiens). In words: Inhibition of human recombinant-Sialin expressed in HEK293 cells assessed as reduction in [3H]Neu5Ac uptake at 100 uM incubated for 15 mins by liquid scintillation counting method. The class given is cell-based. The essentials:
as §1

The target of test [7] is T1, Sialin (Homo sapiens). In words: Inhibition of human recombinant-Sialin expressed in HEK293 cells assessed as reduction in [3H]Neu5Ac transport at 120 uM pre-incubated for 15 mins at pH 5.5 followed by 15 or 30 mins wash at pH 7 at room temperature by liquid scintillation counting method relative to control. Type of test: cell-based.
The target of test [8] is T2, Cystinosin (Homo sapiens) (UniProt O60931).
T2 sequence (whole entry): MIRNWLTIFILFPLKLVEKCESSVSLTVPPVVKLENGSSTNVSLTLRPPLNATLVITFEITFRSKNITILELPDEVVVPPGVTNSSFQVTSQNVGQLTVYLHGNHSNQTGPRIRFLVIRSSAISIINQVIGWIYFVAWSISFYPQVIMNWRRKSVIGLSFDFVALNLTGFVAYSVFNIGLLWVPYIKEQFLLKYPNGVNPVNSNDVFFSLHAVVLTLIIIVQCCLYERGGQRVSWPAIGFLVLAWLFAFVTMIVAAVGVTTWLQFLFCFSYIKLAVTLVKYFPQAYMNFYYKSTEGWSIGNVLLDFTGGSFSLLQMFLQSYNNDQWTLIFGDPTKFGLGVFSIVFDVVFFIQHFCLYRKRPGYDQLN
Briefly: Inhibition of human cystinosin at 100 uM relative to control. The essentials:
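Human cystinosin and rat LYAAT1 expressed at the plasma membrane of HEK293 cells, assayed one day after lipofection in MES-Na+ pH 5.0. Substrates were [14C]cystine (20 μM) for cystinosin and [3H]proline (100 μM) for LYAAT1. Test agent present during uptake, run in parallel with sialin. Triplicate measurements, three independent experiments.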

In test [9] the target is T1, Sialin (Homo sapiens). In words: Non-competitive inhibition of human recombinant-Sialin expressed in HEK293 cells assessed as reduction in Vmax for [3H]Neu5Ac uptake at 10 uM incubated for 15 mins by liquid scintillation counting method relative to control. The class given is cell-based.
Test [10] concerns the target Proton-coupled amino acid transporter 1 (Homo sapiens) (UniProt Q7Z2H8). Briefly: Inhibition of human LYAAT1 at 100 uM relative to control.
Test [11] deals with T1, Sialin (Homo sapiens). Briefly: Trans-stimulation of human recombinant-Sialin expressed in HEK293 cells assessed as [3H]Neu5Ac transport at 5 mM pre-incubated for 15 mins at pH 5.5 followed by 15 or 30 mins wash at pH 7 at room temperature by liquid scintillation counting method. The class given is cell-based.
The subject of test [12] is HEK293. In words: Substrate activity mRFP-tagged human recombinant-Sialin L22G/L23G mutant expressed in HEK293 cells assessed as induction of cytosolic acidification by measuring E2GFP fluorescence at 10 mM at pH 5.5. Type of test: cell-based. The method in brief: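 HEK293 cells co-expressing the ratiometric pH probe E2GFP and mRFP-tagged human sialin L22G/L23G. Cytosolic acidification from sialin-mediated H+ co-transport was read by E2GFP fluorescence after application at pH 5.5 of Neu5Ac (10 mM) or test ligand (30 μM).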

Structures are written as SMILES. The source made the active and inactive calls. No cut-off for these calls is given here.

Sequence of Proton-coupled amino acid transporter 1 (Homo sapiens) (Q7Z2H8 whole entry): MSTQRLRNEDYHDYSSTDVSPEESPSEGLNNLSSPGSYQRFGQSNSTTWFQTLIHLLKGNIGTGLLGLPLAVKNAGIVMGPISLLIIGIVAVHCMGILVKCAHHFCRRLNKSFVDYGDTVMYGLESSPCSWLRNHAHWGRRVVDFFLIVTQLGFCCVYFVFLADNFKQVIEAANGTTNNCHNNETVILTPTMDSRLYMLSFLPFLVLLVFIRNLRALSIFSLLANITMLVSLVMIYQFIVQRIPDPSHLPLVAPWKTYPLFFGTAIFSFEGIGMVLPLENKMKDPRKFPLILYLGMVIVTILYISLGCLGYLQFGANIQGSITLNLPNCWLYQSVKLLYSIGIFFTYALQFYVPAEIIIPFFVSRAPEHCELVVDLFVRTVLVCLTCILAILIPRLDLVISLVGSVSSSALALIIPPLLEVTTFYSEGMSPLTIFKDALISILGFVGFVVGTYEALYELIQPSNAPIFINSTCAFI

Broadly, the inhibition is how much of the control response was suppressed. `CN(C)c1ccc2c(CC(=O)NCCCC[C@H](NC(=O)OCC3c4ccccc4-c4ccccc43)C(=O)O)cc(=O)oc2c1`: in test [1], the inhibition result was “Active”.
On to `CC(C)C[C@H](NC(=O)N1CCCCCC1)C(=O)N[C@H](Cc1cn(C)c2ccccc12)C(=O)N[C@H](Cc1ccccn1)C(=O)O`, for which the inhibition result in test [2] was “inactive”. In test [3], the Ratio worked out at 50.
As for `O=C(Cc1cc(=O)oc2c3c4c(cc12)CCCN4CCC3)N[C@@H](CCCCNC(=O)OCc1ccccc1)C(=O)O`, the inhibition result in test [1] is “Active”.
Take `CC(C)CC(NC(=O)OCC1c2ccccc2-c2ccccc21)C(=O)O` (stereo unspecified): the inhibition result in [1] was “Active”.
Take `O=C(O)[C@@H]1OCCOCCO[C@@H](C(=O)O)[C@H](C(=O)O)OCCOCCO[C@H]1C(=O)O`: the inhibition result in test [4] was “Active”.
Consider `O=C(N[C@@H](CSCc1ccccc1)C(=O)O)OCC1c2ccccc2-c2ccccc21`, for which, in test [1], the inhibition result is “inactive”.
Same read-out and setting: the same measure for `CC(C)(C)OC(=O)C[C@H](NC(=O)OCC1c2ccccc2-c2ccccc21)C(=O)O`: “Active”.
With `O=C(NCCCC[C@H](NC(=O)OCC1c2ccccc2-c2ccccc21)C(=O)O)OCc1ccccc1`, in [4], the inhibition entry was “Active”.
Turning to `CC(C)C[C@H](NC(=O)OCC1c2ccccc2-c2ccccc21)C(=O)O`, in [5], the outcome was inactive. The inhibition is 100% in test [6], 55% in test [7], “Dose-dependent effect” in test [4] and 56% in [9]. Further, the inhibition entry in test [8], in [1] and in [10] was “Active” in each case.
As to `CC(C)(C)OC(=O)NCc1ccc(C[C@@H](NC(=O)OCC2c3ccccc3-c3ccccc32)C(=O)O)cc1`, the inhibition entry in test [4] is “Active”.
With `O=C(Cc1cc(=O)oc2cc(O)ccc12)N[C@@H](CCCCNC(=O)OCc1ccccc1)C(=O)O`, the inhibition result in test [1] was “Active”.
Same read-out and setting: then `O=C(OCc1cc(=O)oc2cc(O)ccc12)OCC1c2ccccc2-c2ccccc21`, with “inactive”; and `O=C(N[C@@H](Cc1ccccc1)C(=O)O)OCC1c2ccccc2-c2ccccc21`, with “Active”.
The same measure, in the same setting: the same measure for `CC(C)(C)SC[C@H](NC(=O)OCC1c2ccccc2-c2ccccc21)C(=O)O`: “Active”.
On the same count and under the same terms, then `O=C(NCCCC[C@H](NC(=O)OCC1c2ccccc2-c2ccccc21)C(=O)O)OCC1c2ccccc2-c2ccccc21`, with “inactive”; and `CC[C@H](C)[C@H](NC(=O)OCC1c2ccccc2-c2ccccc21)C(=O)O`, with “Active”.
Turning to `CN(Cc1cnc2nc(N)nc(N)c2n1)c1ccc(C(=O)N[C@@H](CCC(=O)O)C(=O)O)cc1`, the inhibition result in test [4] is “Active”.
Consider `CCN(CC)c1ccc2c(CC(=O)N[C@@H](CCCCNC(=O)OCc3ccccc3)C(=O)O)cc(=O)oc2c1`, for which the inhibition result in test [1] is “Active”.
`O=C(O)CN(CC(=O)O)Cc1cc2c(cc1O)Oc1cc(O)c(CN(CC(=O)O)CC(=O)O)cc1C21OC(=O)c2ccccc21`: the inhibition result in test [4] is “Active”.
For the compound `CC(=O)N[C@H]1[C@H]([C@H](O)[C@H](O)CO)OC(O)(C(=O)O)C[C@@H]1O` (stereo partly specified), the result in test [5] and in test [12] was Active. Further, the Activity in [11] came out at 130%. The inhibition entry in [4] was “Active”.
Turning to `O=C(NCCCC[C@H](NC(=O)c1cc(=O)[nH]c2ccccc12)C(=O)O)OCc1ccccc1`, the inhibition result in [1] is “inactive”.
Still for that read-out and setting: the same measure for `O=C(NCCCC[C@H](NC(=O)OCc1cc(=O)oc2cc(O)ccc12)C(=O)O)OCc1ccccc1`: “Active”.
Turning to `Cc1cc(C)cc(C(=O)N(C)[C@H](Cc2ccc(-c3ccccc3)cc2)C(=O)N[C@@H](Cc2c[nH]c3ccccc23)C(=O)O)c1`, the inhibition result in [4] is “Active”.
In the case of `O=C(N[C@@H](CS)C(=O)O)OCC1c2ccccc2-c2ccccc21`, in [1], the inhibition result is “Active”.
Still for that read-out and setting: the same measure for `COc1ccc(CSC[C@H](NC(=O)OCC2c3ccccc3-c3ccccc32)C(=O)O)cc1`: “Active”.
The same measure, in the same setting: the same measure for `CN(C)c1ccc2c(CC(=O)N[C@@H](CCCCNC(=O)OCc3ccccc3)C(=O)O)cc(=O)oc2c1`: “Active”; for `O=C(O)[C@@H]1CCCN1C(=O)OCC1c2ccccc2-c2ccccc21`: “inactive”.
`O=C(N[C@@H](CSCc1cc(=O)oc2cc(O)c(Cl)cc12)C(=O)O)OCC1c2ccccc2-c2ccccc21`: in [1], the inhibition result is “Active”. For the same compound, the inhibition result in test [4] was “Dose-dependent effect”.
On to `CC(C)(C)Oc1ccc(C[C@H](NC(=O)OCC2c3ccccc3-c3ccccc32)C(=O)O)cc1`, for which the inhibition entry in test [1] is “Active”.
For the compound `COc1ccc2c(CSC[C@H](NC(=O)OCC3c4ccccc4-c4ccccc43)C(=O)O)cc(=O)oc2c1`, in test [1], the inhibition entry was “Active”. Also, in [4], the inhibition entry is “Dose-dependent effect”.
For `COC(=O)CC[C@H](NC(=O)OCC1c2ccccc2-c2ccccc21)C(=O)O` the same measures were “Active” and “Dose-dependent effect”.
Take `O=C(O)CN(CC(=O)O)c1ccccc1OCCOc1ccccc1N(CC(=O)O)CC(=O)O`: the inhibition result in [4] was “Active”.
